One data set is filed under the species Homo sapiens. The data set is described as follows: Selectivity ratio of IC50 for human HDAC1 to IC50 for human HDAC6. Put shortly:
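HDAC1 and HDAC6 IC50s are each the mean of two experiments.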

For data set [1], the target named is T1, Protein deacetylase HDAC6 (Homo sapiens, UniProt Q9UBN7).
T1 sequence (Q9UBN7 whole entry): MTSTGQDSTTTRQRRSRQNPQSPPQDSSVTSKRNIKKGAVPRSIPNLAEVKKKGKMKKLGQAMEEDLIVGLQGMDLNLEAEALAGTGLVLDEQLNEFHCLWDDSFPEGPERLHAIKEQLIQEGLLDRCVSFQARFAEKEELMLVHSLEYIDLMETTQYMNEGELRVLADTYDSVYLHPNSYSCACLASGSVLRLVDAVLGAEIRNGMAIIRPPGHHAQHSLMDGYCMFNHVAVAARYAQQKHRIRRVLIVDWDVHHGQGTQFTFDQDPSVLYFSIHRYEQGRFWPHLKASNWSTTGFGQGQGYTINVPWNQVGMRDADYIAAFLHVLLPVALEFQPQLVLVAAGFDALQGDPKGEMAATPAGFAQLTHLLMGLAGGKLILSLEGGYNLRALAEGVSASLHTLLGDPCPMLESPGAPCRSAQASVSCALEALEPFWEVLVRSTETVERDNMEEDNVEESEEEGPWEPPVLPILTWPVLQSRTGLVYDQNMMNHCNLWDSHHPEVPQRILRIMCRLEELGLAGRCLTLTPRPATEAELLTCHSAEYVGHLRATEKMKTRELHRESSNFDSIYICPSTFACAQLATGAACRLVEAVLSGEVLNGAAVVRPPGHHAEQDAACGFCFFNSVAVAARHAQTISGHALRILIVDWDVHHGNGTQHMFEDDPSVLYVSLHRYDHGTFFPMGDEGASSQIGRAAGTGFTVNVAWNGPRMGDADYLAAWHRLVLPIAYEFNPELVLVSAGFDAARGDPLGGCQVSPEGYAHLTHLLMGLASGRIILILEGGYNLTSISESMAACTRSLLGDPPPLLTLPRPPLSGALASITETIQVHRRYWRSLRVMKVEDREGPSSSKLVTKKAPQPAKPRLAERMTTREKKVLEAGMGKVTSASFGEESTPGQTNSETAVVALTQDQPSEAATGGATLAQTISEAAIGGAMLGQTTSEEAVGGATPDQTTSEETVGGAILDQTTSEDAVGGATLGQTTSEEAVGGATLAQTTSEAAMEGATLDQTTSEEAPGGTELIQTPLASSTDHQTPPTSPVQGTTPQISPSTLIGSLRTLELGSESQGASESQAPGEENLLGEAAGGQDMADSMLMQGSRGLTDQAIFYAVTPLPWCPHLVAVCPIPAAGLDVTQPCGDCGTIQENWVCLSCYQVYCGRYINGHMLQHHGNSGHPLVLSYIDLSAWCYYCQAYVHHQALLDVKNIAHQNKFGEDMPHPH
The data set is described as follows: Inhibition of human HDAC6 using RHKKAc as substrate by fluorescence assay.

The target in data set [2] is T2, Histone deacetylase 1 (Homo sapiens, UniProt Q13547). The data set is described as follows: Inhibition of human HDAC1 using RHKKAc as substrate by fluorescence assay.
T2 sequence (Q13547 whole entry): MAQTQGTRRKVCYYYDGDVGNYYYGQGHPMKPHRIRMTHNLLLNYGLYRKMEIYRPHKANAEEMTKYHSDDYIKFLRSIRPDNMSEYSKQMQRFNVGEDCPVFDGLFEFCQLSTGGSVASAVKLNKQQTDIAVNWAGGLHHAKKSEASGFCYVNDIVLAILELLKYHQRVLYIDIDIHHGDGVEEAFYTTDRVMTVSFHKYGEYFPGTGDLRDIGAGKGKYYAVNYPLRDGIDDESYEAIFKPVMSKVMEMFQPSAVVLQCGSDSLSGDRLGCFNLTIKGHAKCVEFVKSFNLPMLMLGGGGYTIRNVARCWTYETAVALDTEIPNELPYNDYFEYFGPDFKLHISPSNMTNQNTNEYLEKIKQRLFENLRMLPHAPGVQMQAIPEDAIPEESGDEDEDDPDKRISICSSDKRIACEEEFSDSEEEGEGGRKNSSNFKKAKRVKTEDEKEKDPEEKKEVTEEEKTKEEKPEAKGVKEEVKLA
Data set [3] is described as follows: Metabolic stability in human liver microsomes assessed as parent compound remaining at 60 mins in presence of NADPH. The note with it: read-out: Stability. In kind it is ADME, microsome. The essentials:
(§1)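 Incubated in pooled liver microsomes (human or mouse as per line) with NADPH cofactor; all tests run in duplicate.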
A general note: Liver microsomes are a subcellular fraction often used to study metabolism.

A short description of data set [4]: Half life in human liver microsomes in presence of NADPH. In kind it is ADME, microsome. Put shortly: as §1
A short description of data set [5]: Metabolic stability in mouse liver microsomes assessed as parent compound remaining at 60 mins in presence of NADPH. In kind it is ADME, microsome. The note with it: read-out: Stability. The essentials: as §1
Data set [6] in a line: Half life in mouse liver microsomes in presence of NADPH. In kind it is ADME, microsome. Put shortly:
as §1

Data set [7] concerns the target T3, Protein deacetylase HDAC6 (Homo sapiens) (UniProt Q9UBN7).
T3 sequence (whole entry): T1 sequence (Q9UBN7 whole entry)
The data set is described as follows: Inhibition of HDAC6 in HEK293 cells assessed as induction of tubulin acetylation after 24 hrs by Western blot method. In kind it is cell-based. Put shortly: (§2)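 HEK293 cells are treated with compound, and acetylated tubulin and histone H3 are detected by Western blot with GAPDH as loading control. Each blot carries a tubastatin 10 µM positive control and a DMSO or medium negative control.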
For orientation: In western blotting, separated proteins are transferred to a membrane and probed.

Data set [8] addresses T2, Histone deacetylase 1. The data set is described as follows: Inhibition of HDAC1 in HEK293 cells assessed as increase in histone H3 acetylation at 5 uM after 24 hrs by Western blot method. In kind it is cell-based. The essentials: as §2
Data set [9] deals with Liver. The data set is described as follows: Prodrug conversion in human liver microsomes assessed as N-[4-[(5,7-Dichloroquinolin-8-yl)amino]butyl]-2-mercaptoacetamide formation measured over 60 mins. In kind it is ADME, microsome. The note with it: 1 h. Put shortly: (§3)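 Disulfide prodrug incubated with pooled human or mouse liver microsomes, with the released free mercaptoacetamide measured over time. Percent released is taken as the measured thiol concentration divided by twice the initial prodrug concentration.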

Data set [10] deals with Liver. The data set is described as follows: Prodrug conversion in mouse liver microsomes assessed as N-[4-[(5,7-Dichloroquinolin-8-yl)amino]butyl]-2-mercaptoacetamide formation measured over 60 mins. In kind it is ADME, microsome. To be noted: 1 h. The essentials: as §3
Another data set deals with Mus musculus. The data set is described as follows: In vivo inhibition of HDAC6 in C57Bl/6J mouse assessed as increase in tubulin acetylation in cerebral cortex at 20 mg/kg, ip first dose administered in evening followed by second dose in next day morning measured 6 hrs post last dose by Western blot method relative to vehicle-treated control. In kind it is functional. Also on record: scale not given: the % may be the effect or the level left. Put shortly: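 Mice (n=3) are dosed 20 mg/kg IP at 18:00, then dosed again at 20 mg/kg at 10:00 the next morning, and killed 6 h later. Cortex is taken for Western blot of acetyl-tubulin with GAPDH as loading control. Densitometric acetyl-tubulin/GAPDH ratio is expressed as % of vehicle-treated mice; significance is set at p<0.05.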

Data set [11] deals with Liver. The data set is described as follows: Prodrug conversion in human liver microsomes assessed as N-[5-(5,6-Dichloro-1H-indol-1-yl)pentyl]-2-mercaptoacetamide formation measured over 60 mins. In kind it is ADME, microsome. Put shortly: as §3
In data set [12] the test system is Liver. The data set is described as follows: Prodrug conversion in mouse liver microsomes assessed as N-[5-(5,6-Dichloro-1H-indol-1-yl)pentyl]-2-mercaptoacetamide formation measured over 60 mins. In kind it is ADME, microsome. Put shortly:
as §3

Activity calls are given as the source filed them. Bounds are passed on as bounds.

Regarding `O=C(CS)NCCCCCOc1c(Cl)cc(Cl)c2cccnc12`, the Ratio IC50 in the data set listed under Homo sapiens is more than 901. Moreover, the values for the IC50 (in data set [1]; against Histone deacetylase 1 [2]) were 33.3 nM and more than 30000 nM, respectively.

Turning to `O=C(CS)NCCCCCCn1cc(Cl)c2cc(Cl)c(Cl)cc21`, in the data set filed under Homo sapiens, the Ratio IC50 is more than 124. The concentration for half-maximal inhibition (IC50) in [1] was 241 nM; on Histone deacetylase 1 [2], more than 30000 nM.

`CC(C)c1cn(CCCCCCNC(=O)CS)c2cc(Cl)c(Cl)cc12`: the Ratio IC50 in the data set filed under Homo sapiens stood at 18. For the same compound, the IC50 was determined as 1570 nM in [1] and 28700 nM on Histone deacetylase 1 [2]. Further, the remaining at 1 h in data set [3] stood at 33.3%; in data set [5], 44.3%. The results for the half-life in data set [4] and in data set [6] were 48.8 min and 70 min, respectively.

The compound `O=C(CS)NCC(S)CCCn1ccc2cc(Cl)c(Cl)cc21` (stereo unspecified) displayed an IC50 in data set [1] of 534 nM.

Take `O=C(CSSCC(=O)NCCCCNc1c(Cl)cc(Cl)c2cccnc12)NCCCCNc1c(Cl)cc(Cl)c2cccnc12`: the inhibition result in data set [7] was “Dose-dependent effect”. Besides, at Histone deacetylase 1 [8], the inhibition entry was “Active”. Moreover, the remaining at 1 h was 8.5% in data set [3] and 18.2% in data set [5]. The results for the half-life in [4] and in data set [6] were 20.7 min and 25.9 min, respectively. In addition, the Drug metabolism result in the data set with Liver [9] and with Liver [10] was “Metabolite_Detected” each time. Moreover, the Activity in the data set on Mus musculus amounted to 30%.

As to `O=C(CS)NCCCCCCn1ccc2cc(F)c(Cl)cc21`, in the data set listed under Homo sapiens, the Ratio IC50 was 450. For the same compound, the results for the half-maximal inhibitory concentration (IC50) (in [1]; against Histone deacetylase 1 [2]) were 65.1 nM and 29300 nM, respectively.

As to `O=C(CS)NCCCCCNc1c(Cl)cc(Cl)c2cccnc12`, the Ratio IC50 in the data set listed under Homo sapiens came out at 444. Besides, the 50% inhibitory concentration (IC50) is 14.8 nM in data set [1] and 6570 nM at Histone deacetylase 1 [2]. In addition, the remaining at 1 h was 32.1% in data set [3] and 39.6% in data set [5]. Further, the half-life was determined as 42.5 min in data set [4] and 51 min in data set [6].

For the compound `O=C(CS)NCCCCNc1c(Cl)cc(Cl)c2cccnc12`, the half-inhibitory concentration (IC50) worked out at 2.79 nM in data set [1] and 6880 nM on Histone deacetylase 1 [2]. The figures for the remaining at 1 h in data set [3] and in data set [5] were 22.3% and 61.7%, respectively. The half-life in [4] is 32.2 min; in data set [6], 91.2 min.

As to `O=C(CSSCC(=O)NCCCCCn1ccc2cc(Cl)c(Cl)cc21)NCCCCCn1ccc2cc(Cl)c(Cl)cc21`, the inhibition result in data set [7] is “Dose-dependent effect”. Also, on Histone deacetylase 1 [8], the inhibition result was “Active”. The results for the remaining at 1 h in [3] and in data set [5] were 40.5% and 18.2%, respectively. In addition, the half-life in [4] worked out at 49.5 min; in [6], 24.8 min. Also, the Drug metabolism entry with Liver [11] and with Liver [12] was “Metabolite_Detected” each time. In addition, in the data set on Mus musculus, the Activity stood at 40%.

On to `O=C(CS)NCCCCCn1ccc2cc(Cl)c(Cl)cc21`, for which the Ratio IC50 in the data set listed under Homo sapiens was determined as 657. Moreover, the values for the half-inhibitory concentration (IC50) (in data set [1]; against Histone deacetylase 1 [2]) were 11.4 nM and 7490 nM, respectively. The inhibition result in [7] was “Dose-dependent effect”. Further, the remaining at 1 h in [3] came out at 25.3%; in data set [5] it was 29.5%. Besides, the half-life in data set [4] amounted to 35.2 min; in [6], 41.3 min.

As for `CC(C)C(=O)SCC(=O)NCCCCCn1ccc2cc(Cl)c(Cl)cc21`, the inhibition result in data set [7] was “Dose-dependent effect”. For the same compound, the remaining at 1 h in data set [3] and in data set [5] was less than 1% each time. The half-life in [4] and in data set [6] was less than 1 min each time. Besides, the Drug metabolism entry in the data set with Liver [11] and with Liver [12] was “Metabolite_Detected” in each case.

As to `O=C(CS)NCCCCCCn1ccc2cc(Cl)c(Cl)cc21`, the Ratio IC50 in the data set listed under Homo sapiens is more than 470. In addition, the IC50 is 63.9 nM in data set [1] and more than 30000 nM against Histone deacetylase 1 [2].

Usually IC50 stands for the concentration that gives 50% inhibition. As a reminder, the half-life is the time needed for the level to fall by half in the phase considered.
